Tested on: L02
Assay: Cytotoxicity against human HL7702 cells assessed as cell viability after 72 hrs by CCK-8 assay
Assay type: cell-based
Details: L02, 72 h
Procedure, shortened: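 Log-phase HL7702 cells were plated at ~3000 cells/well and treated 24 h later with compound or vehicle for 72 h. CCK-8 was added for 3 h and OD450 minus OD650 measured. Viability = (As−Ac)/(Ab−Ac)×100, with Ac a cell-free blank and Ab the vehicle control.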

SMILES	IC50 [nM]
COc1cc(OC)c(Cl)c(N2Cc3cnc(Nc4ccccc4)nc3N(C3CCN(C(=O)/C=C/CN(C)C)CC3)C2=O)c1Cl	1890

Tested on: SW780
Assay: Antiproliferative activity against human FGFR3-amplified SW780 cells after 5 days by SRB assay
Details: SW780, 120 h

SMILES	IC50 [nM]
CNc1ncc2c(n1)N(C1CCN(C(=O)/C=C/CN(C)C)CC1)C(=O)N(c1c(Cl)c(OC)cc(OC)c1Cl)C2	5.2
COc1cc(OC)c(Cl)c(N2Cc3cnc(Nc4cccc(C)c4)nc3N(C3CCN(C(=O)/C=C/CN(C)C)CC3)C2=O)c1Cl	15.1
COc1cc(OC)c(Cl)c(N2Cc3cnc(N(C)C)nc3N(C3CCN(C(=O)/C=C/CN(C)C)CC3)C2=O)c1Cl	570
COc1cc(OC)c(Cl)c(N2Cc3cnc(NC(C)C)nc3N(C3CCN(C(=O)/C=C/CN(C)C)CC3)C2=O)c1Cl	12.3
COc1ccc(Nc2ncc3c(n2)N(C2CCN(C(=O)/C=C/CN(C)C)CC2)C(=O)N(c2c(Cl)c(OC)cc(OC)c2Cl)C3)cc1	0.3
CCN(CC)CCCCNc1ncc2cc(-c3cc(OC)cc(OC)c3)c(NC(=O)NC(C)(C)C)nc2n1 [PD-173074]	84.3
C=CC(=O)Nc1cccc(CN2C(=O)N(c3c(Cl)c(OC)cc(OC)c3Cl)Cc3cnc(NCCCCN(CC)CC)nc32)c1	277
COc1cc(OC)c(Cl)c(N2Cc3cnc(NC4CCCCC4)nc3N(C3CCN(C(=O)/C=C/CN(C)C)CC3)C2=O)c1Cl	14.5
COc1cc(OC)c(Cl)c(N2Cc3cnc(NC4CCOC4)nc3N(C3CCN(C(=O)/C=C/CN(C)C)CC3)C2=O)c1Cl (stereo not drawn)	32
COc1ccccc1Nc1ncc2c(n1)N(C1CCN(C(=O)/C=C/CN(C)C)CC1)C(=O)N(c1c(Cl)c(OC)cc(OC)c1Cl)C2	27.5
COc1cc(OC)c(Cl)c(N2Cc3cnc(NC4CCOCC4)nc3N(C3CCN(C(=O)/C=C/CN(C)C)CC3)C2=O)c1Cl	3.34
COc1cc(OC)c(Cl)c(N2Cc3cnc(Nc4cccc(F)c4)nc3N(C3CCN(C(=O)/C=C/CN(C)C)CC3)C2=O)c1Cl	9
COc1cc(OC)c(Cl)c(N2Cc3cnc(Nc4ccccc4)nc3N(C3CCN(C(=O)/C=C/CN(C)C)CC3)C2=O)c1Cl	9.73
COc1cccc(Nc2ncc3c(n2)N(C2CCN(C(=O)/C=C/CN(C)C)CC2)C(=O)N(c2c(Cl)c(OC)cc(OC)c2Cl)C3)c1	5.4

Tested on: NCI-H1299
Assay: Antiproliferative activity against human NCI-H1299 cells after 5 days by SRB assay
Assay type: functional, cell-based
Details: NCI-H1299, 120 h
Procedure, shortened: (§1)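 Grown in α-MEM + 5% FBS at 37 °C, 5% CO2. Seeding per well: 3000 (H661), 1000 (PC9), 400 (H460, H1299), attached overnight. Cells were dosed with a 3-fold serial dilution from DMSO stocks for 5 days. Then cold TCA fixation, 0.4% SRB staining, solubilisation in 10 mM Tris pH 10.5, absorbance at 490 nm. IC50 was derived from the curves.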

SMILES	IC50 [nM]
COc1cc(OC)c(Cl)c(N2Cc3cnc(Nc4ccccc4)nc3N(C3CCN(C(=O)/C=C/CN(C)C)CC3)C2=O)c1Cl	2480

Tested on: not listed separately
Assay: Antiproliferative activity against human FGFR2-amplified SUM52 cells after 5 days by SRB assay
Details: SUM52, 120 h

SMILES	IC50 [nM]
CNc1ncc2c(n1)N(C1CCN(C(=O)/C=C/CN(C)C)CC1)C(=O)N(c1c(Cl)c(OC)cc(OC)c1Cl)C2	2
COc1cc(OC)c(Cl)c(N2Cc3cnc(Nc4cccc(C)c4)nc3N(C3CCN(C(=O)/C=C/CN(C)C)CC3)C2=O)c1Cl	1.1
COc1cc(OC)c(Cl)c(N2Cc3cnc(N(C)C)nc3N(C3CCN(C(=O)/C=C/CN(C)C)CC3)C2=O)c1Cl	224
COc1cc(OC)c(Cl)c(N2Cc3cnc(NC(C)C)nc3N(C3CCN(C(=O)/C=C/CN(C)C)CC3)C2=O)c1Cl	0.65
COc1ccc(Nc2ncc3c(n2)N(C2CCN(C(=O)/C=C/CN(C)C)CC2)C(=O)N(c2c(Cl)c(OC)cc(OC)c2Cl)C3)cc1	0.8
CCN(CC)CCCCNc1ncc2cc(-c3cc(OC)cc(OC)c3)c(NC(=O)NC(C)(C)C)nc2n1 [PD-173074]	12.3
C=CC(=O)Nc1cccc(CN2C(=O)N(c3c(Cl)c(OC)cc(OC)c3Cl)Cc3cnc(NCCCCN(CC)CC)nc32)c1	2.9
COc1cc(OC)c(Cl)c(N2Cc3cnc(NC4CCCCC4)nc3N(C3CCN(C(=O)/C=C/CN(C)C)CC3)C2=O)c1Cl	0.84
COc1cc(OC)c(Cl)c(N2Cc3cnc(NC4CCOC4)nc3N(C3CCN(C(=O)/C=C/CN(C)C)CC3)C2=O)c1Cl (stereo not drawn)	4
COc1ccccc1Nc1ncc2c(n1)N(C1CCN(C(=O)/C=C/CN(C)C)CC1)C(=O)N(c1c(Cl)c(OC)cc(OC)c1Cl)C2	3.3
COc1cc(OC)c(Cl)c(N2Cc3cnc(NC4CCOCC4)nc3N(C3CCN(C(=O)/C=C/CN(C)C)CC3)C2=O)c1Cl	0.57
COc1cc(OC)c(Cl)c(N2Cc3cnc(Nc4cccc(F)c4)nc3N(C3CCN(C(=O)/C=C/CN(C)C)CC3)C2=O)c1Cl	1.1
COc1cc(OC)c(Cl)c(N2Cc3cnc(Nc4ccccc4)nc3N(C3CCN(C(=O)/C=C/CN(C)C)CC3)C2=O)c1Cl	0.65
COc1cccc(Nc2ncc3c(n2)N(C2CCN(C(=O)/C=C/CN(C)C)CC2)C(=O)N(c2c(Cl)c(OC)cc(OC)c2Cl)C3)c1	1

Tested on: NCI-H460
Assay: Antiproliferative activity against human NCI-H460 cells after 5 days by SRB assay
Assay type: functional, cell-based
Details: NCI-H460, 120 h
Procedure, shortened: as §1

SMILES	IC50 [nM]
COc1cc(OC)c(Cl)c(N2Cc3cnc(Nc4ccccc4)nc3N(C3CCN(C(=O)/C=C/CN(C)C)CC3)C2=O)c1Cl	1400

Tested on: NCI-H661
Assay: Antiproliferative activity against human NCI-H661 cells after 5 days by SRB assay
Assay type: functional, cell-based
Details: NCI-H661, 120 h
Procedure, shortened: as §1

SMILES	IC50 [nM]
COc1cc(OC)c(Cl)c(N2Cc3cnc(Nc4ccccc4)nc3N(C3CCN(C(=O)/C=C/CN(C)C)CC3)C2=O)c1Cl	2750

Molecular target: Fibroblast growth factor receptor 3 (Homo sapiens, UniProt P22607)
Sequence (P22607 whole entry, the tested form may be a part): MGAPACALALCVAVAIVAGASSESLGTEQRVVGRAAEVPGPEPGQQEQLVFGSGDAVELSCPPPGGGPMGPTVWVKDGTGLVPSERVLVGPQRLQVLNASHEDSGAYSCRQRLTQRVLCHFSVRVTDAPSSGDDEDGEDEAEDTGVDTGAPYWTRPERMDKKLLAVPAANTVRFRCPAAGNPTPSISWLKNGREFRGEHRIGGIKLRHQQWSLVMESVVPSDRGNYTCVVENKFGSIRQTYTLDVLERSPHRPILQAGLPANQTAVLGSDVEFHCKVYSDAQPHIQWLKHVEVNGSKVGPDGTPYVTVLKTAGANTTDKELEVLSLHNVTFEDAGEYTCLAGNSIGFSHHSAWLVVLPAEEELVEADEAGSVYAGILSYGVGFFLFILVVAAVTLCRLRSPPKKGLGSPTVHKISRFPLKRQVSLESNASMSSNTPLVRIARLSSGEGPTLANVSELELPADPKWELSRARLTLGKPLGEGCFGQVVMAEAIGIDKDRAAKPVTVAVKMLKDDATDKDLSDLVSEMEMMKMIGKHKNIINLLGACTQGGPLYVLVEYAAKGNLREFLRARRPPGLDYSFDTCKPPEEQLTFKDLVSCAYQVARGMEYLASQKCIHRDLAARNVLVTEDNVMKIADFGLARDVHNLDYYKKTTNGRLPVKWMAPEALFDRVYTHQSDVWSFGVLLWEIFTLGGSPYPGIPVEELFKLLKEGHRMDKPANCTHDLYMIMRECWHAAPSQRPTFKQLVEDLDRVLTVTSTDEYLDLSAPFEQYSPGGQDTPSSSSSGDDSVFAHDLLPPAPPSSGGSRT
Assay: Inhibition of human recombinant His-tagged FGFR3 cytoplasmic domain (399 to 806 residues) expressed in baculovirus using Tyr-4 peptide after 1 hr by FRET-based Z'-Lyte assay
Details: not given

SMILES	IC50 [nM]
COc1cc(OC)c(Cl)c(N2Cc3cnc(N(C)C)nc3N(C3CCN(C(=O)/C=C/CN(C)C)CC3)C2=O)c1Cl	> 1000

Tested on: PC-9
Assay: Antiproliferative activity against human PC9 cells after 5 days by SRB assay
Assay type: functional, cell-based
Details: PC-9, 120 h
Procedure, shortened: as §1

SMILES	IC50 [nM]
COc1cc(OC)c(Cl)c(N2Cc3cnc(Nc4ccccc4)nc3N(C3CCN(C(=O)/C=C/CN(C)C)CC3)C2=O)c1Cl	1260

Molecular target: Fibroblast growth factor receptor 4 (Homo sapiens, UniProt P22455)
Sequence (P22455 whole entry, the tested form may be a part): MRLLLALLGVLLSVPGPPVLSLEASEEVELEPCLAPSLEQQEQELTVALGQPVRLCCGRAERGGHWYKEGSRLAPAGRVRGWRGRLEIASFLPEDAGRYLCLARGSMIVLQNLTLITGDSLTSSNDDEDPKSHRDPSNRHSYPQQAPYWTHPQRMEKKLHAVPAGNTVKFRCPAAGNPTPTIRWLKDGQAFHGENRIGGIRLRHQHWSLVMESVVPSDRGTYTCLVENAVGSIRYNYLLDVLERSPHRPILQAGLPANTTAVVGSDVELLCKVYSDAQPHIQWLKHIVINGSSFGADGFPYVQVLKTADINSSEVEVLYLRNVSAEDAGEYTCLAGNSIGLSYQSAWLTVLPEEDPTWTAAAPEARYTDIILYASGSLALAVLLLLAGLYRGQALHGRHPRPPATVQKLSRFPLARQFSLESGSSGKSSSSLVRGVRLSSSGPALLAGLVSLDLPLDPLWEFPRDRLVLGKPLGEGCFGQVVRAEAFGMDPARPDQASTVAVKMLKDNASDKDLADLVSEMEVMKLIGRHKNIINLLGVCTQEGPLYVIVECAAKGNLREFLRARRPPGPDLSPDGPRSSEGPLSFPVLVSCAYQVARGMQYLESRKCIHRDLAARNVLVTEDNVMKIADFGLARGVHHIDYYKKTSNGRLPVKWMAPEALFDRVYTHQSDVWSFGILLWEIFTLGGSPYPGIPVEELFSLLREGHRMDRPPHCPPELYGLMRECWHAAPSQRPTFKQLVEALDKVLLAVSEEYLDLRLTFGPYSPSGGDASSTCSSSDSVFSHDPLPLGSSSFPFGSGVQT
Assay: Inhibition of human recombinant His-tagged FGFR4 cytoplasmic domain ([…] residues) expressed in baculovirus using Tyr-4 peptide after 1 hr by FRET-based Z'-Lyte assay
Details: not given

SMILES	IC50 [nM]
COc1cc(OC)c(Cl)c(N2Cc3cnc(N(C)C)nc3N(C3CCN(C(=O)/C=C/CN(C)C)CC3)C2=O)c1Cl	> 1000

Tested on: NCI-H520
Assay: Antiproliferative activity against human FGFR1-amplified NCI-H520 cells after 7 days by SRB assay
Details: NCI-H520, 168 h

SMILES	IC50 [nM]
CNc1ncc2c(n1)N(C1CCN(C(=O)/C=C/CN(C)C)CC1)C(=O)N(c1c(Cl)c(OC)cc(OC)c1Cl)C2	56.2
COc1cc(OC)c(Cl)c(N2Cc3cnc(Nc4cccc(C)c4)nc3N(C3CCN(C(=O)/C=C/CN(C)C)CC3)C2=O)c1Cl	5.3
COc1cc(OC)c(Cl)c(N2Cc3cnc(N(C)C)nc3N(C3CCN(C(=O)/C=C/CN(C)C)CC3)C2=O)c1Cl	2420
COc1cc(OC)c(Cl)c(N2Cc3cnc(NC(C)C)nc3N(C3CCN(C(=O)/C=C/CN(C)C)CC3)C2=O)c1Cl	4.91
COc1ccc(Nc2ncc3c(n2)N(C2CCN(C(=O)/C=C/CN(C)C)CC2)C(=O)N(c2c(Cl)c(OC)cc(OC)c2Cl)C3)cc1	3
C=CC(=O)Nc1cccc(CN2C(=O)N(c3c(Cl)c(OC)cc(OC)c3Cl)Cc3cnc(NCCCCN(CC)CC)nc32)c1	121
COc1cc(OC)c(Cl)c(N2Cc3cnc(NC4CCCCC4)nc3N(C3CCN(C(=O)/C=C/CN(C)C)CC3)C2=O)c1Cl	13.6
COc1cc(OC)c(Cl)c(N2Cc3cnc(NC4CCOC4)nc3N(C3CCN(C(=O)/C=C/CN(C)C)CC3)C2=O)c1Cl (stereo not drawn)	70
COc1ccccc1Nc1ncc2c(n1)N(C1CCN(C(=O)/C=C/CN(C)C)CC1)C(=O)N(c1c(Cl)c(OC)cc(OC)c1Cl)C2	39.8
COc1cc(OC)c(Cl)c(N2Cc3cnc(NC4CCOCC4)nc3N(C3CCN(C(=O)/C=C/CN(C)C)CC3)C2=O)c1Cl	7.82
COc1cc(OC)c(Cl)c(N2Cc3cnc(Nc4cccc(F)c4)nc3N(C3CCN(C(=O)/C=C/CN(C)C)CC3)C2=O)c1Cl	6.5
COc1cc(OC)c(Cl)c(N2Cc3cnc(Nc4ccccc4)nc3N(C3CCN(C(=O)/C=C/CN(C)C)CC3)C2=O)c1Cl	4.14
COc1cccc(Nc2ncc3c(n2)N(C2CCN(C(=O)/C=C/CN(C)C)CC2)C(=O)N(c2c(Cl)c(OC)cc(OC)c2Cl)C3)c1	19.3

— ChEMBL document CHEMBL4043093, “2-Oxo-3, 4-dihydropyrimido[4, 5-d]pyrimidinyl derivatives as new irreversible pan fibroblast growth factor receptor (FGFR) inhibitors” (Eur J Med Chem, 2017)
